Measured values reported in ChEMBL document CHEMBL1127414 (J Med Chem, 1994).
Converted amounts (≈) assume the structure as drawn. Blank lines part the entries; values can stand above or below the compound they belong to.

Columns and labels:
Squalene synthase [1] = target: T1, Squalene synthase (Rattus norvegicus, UniProt Q02769); test: Concentration required for inhibition of rat liver squalene synthase enzyme at 161 nM; NA = not active
T1 sequence (Q02769 whole entry): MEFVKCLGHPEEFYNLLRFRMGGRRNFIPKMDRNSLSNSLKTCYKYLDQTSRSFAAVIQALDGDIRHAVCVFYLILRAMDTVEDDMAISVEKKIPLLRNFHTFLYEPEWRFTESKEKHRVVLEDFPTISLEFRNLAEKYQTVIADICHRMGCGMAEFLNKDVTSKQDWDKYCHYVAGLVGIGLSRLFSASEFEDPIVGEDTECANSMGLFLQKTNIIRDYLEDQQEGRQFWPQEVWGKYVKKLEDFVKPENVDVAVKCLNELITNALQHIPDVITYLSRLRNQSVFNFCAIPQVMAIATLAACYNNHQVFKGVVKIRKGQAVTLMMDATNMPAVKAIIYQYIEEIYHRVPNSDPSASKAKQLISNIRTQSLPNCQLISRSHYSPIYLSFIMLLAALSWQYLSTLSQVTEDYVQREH

Aspergillus fumigatus = test: Concentration required to inhibit growth of MF 4839 strain of Aspergillus fumigatus; type: functional
Method in brief: (§1)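 Broth microdilution against a panel of clinically relevant fungal strains. Read-out was the minimum fungicidal concentration in μg/mL.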

Candida parapsilosis = test: Concentration required to inhibit growth of MY 1010 strain of Candida parapsilosis; type: functional; settings: Lodderomyces parapsilosis; method in brief: as §1
Candida albicans [2] = test: Concentration required to inhibit growth of MY 1055 strain of Candida albicans; type: functional; method in brief: as §1
Candida albicans [3] = test: Concentration required to inhibit growth of MY 1750 strain of Candida albicans; type: functional; method in brief: as §1
Candida tropicalis = test: Concentration required to inhibit growth of MY 1012 strain of Candida tropicalis; type: functional; method in brief: as §1
Cryptococcus neoformans [4] = test: Concentration required to inhibit growth of MY 1051 strain of Cryptococcus neoformans; type: functional; method in brief: as §1
Cryptococcus neoformans [5] = test: Concentration required to inhibit growth of MY 2061 strain of Cryptococcus neoformans; type: functional; method in brief: as §1
HepG2 [6] = test: Concentration required to inhibit cholesterol synthesis in Hep G2 cells; type: functional, cell-based; settings: Homo sapiens
Method in brief: (§2)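 Hep G2 cells held 2 days in lipoprotein-depleted FBS to stimulate sterol synthesis, then given inhibitor in serum-free medium for 2 h. 15 μCi [5-3H]mevalonate (0.2 mCi/mmol) added for 1 h. Cells washed and saponified, and radioactivity counted by scintillation.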

Mus musculus [7] = test: Ability to inhibit the incorporation of [5-3H]-mevalonolactone into cholesterol by in vivo mouse assay by peroral administration at a dose of 24 mg/kg; type: functional; settings: route oral
Method in brief: (§3)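 Female Swiss Webster mice (~25 g), six per group, dosed po by gavage with inhibitor suspended in 5% emulphor. 30 min later, 0.5 μCi/mouse [5-3H]mevalonolactone in saline given sc. Livers removed 30 min after that and saponified in KOH/EtOH overnight at 55 °C, then petroleum-ether extracted. Nonsaponifiable dpm counted. Compounds first tested at a single dose (typically 12 or 24 mg/kg).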

Trichophyton benhamiae = test: Concentration required to inhibit growth of MF 4864 strain of Trichophyton mentagrophytes; type: functional, Arthroderma benhamiae; method in brief: as §1
HepG2 [8] = test: Concentration required to inhibit cholesterol synthesis in Hep G2 cells relative to control (IC50 of L-694,599); type: functional, Homo sapiens; method in brief: as §2
Mus musculus [9] = test: Tested for its ability to inhibit the incorporation of [5-3H]-mevalonolactone into cholesterol by in vivo mouse assay by peroral administration at a dose of 40 mg/kg; type: functional; settings: route oral; method in brief: as §3
Squalene synthase [10] = target: T1, Squalene synthase; test: Tested for inhibition against squalene synthase enzyme in rat liver
[11] = target: T2, Squalene synthase (Rattus norvegicus) (UniProt Q02769); test: concentration required to inhibit rat liver squalene synthase enzyme relative to control (L-694,599)
T2 sequence (whole entry): T1 sequence (Q02769 whole entry)
Method in brief: (§4)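 Enzyme from rat liver. […] Inhibitors added in DMSO (0.3% final) as 3-fold serial dilutions, usually up to 30 ng/mL (about 40 nM). IC50 read from % inhibition vs log concentration.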

[12] = tested on: squalene synthase (Saccharomyces cerevisiae); test: compound required to inhibit 50% activity of yeast squalene synthase enzyme relative to control (L-694,599).
[13] = target: T2, Squalene synthase (Rattus norvegicus); test: Concentration required to inhibit rat liver squalene synthase enzyme relative to control (L-694,599); method in brief: as §4
Mus musculus [14] = test: Tested for its ability to inhibit the incorporation of [5-3H]-mevalonolactone into cholesterol by in vivo mouse assay by peroral administration at a dose of 12 mg/kg; type: functional; settings: route oral; method in brief: as §3
[15] = target: T3, Squalene synthase (Mus musculus) (UniProt P53798); test: Tested for the effective dose required for the incorporation of [5-3H]-mevalonolactone into cholesterol by in vivo mouse assay by peroral administration; type: functional, organism-based; method in brief: as §3
T3 sequence (whole entry): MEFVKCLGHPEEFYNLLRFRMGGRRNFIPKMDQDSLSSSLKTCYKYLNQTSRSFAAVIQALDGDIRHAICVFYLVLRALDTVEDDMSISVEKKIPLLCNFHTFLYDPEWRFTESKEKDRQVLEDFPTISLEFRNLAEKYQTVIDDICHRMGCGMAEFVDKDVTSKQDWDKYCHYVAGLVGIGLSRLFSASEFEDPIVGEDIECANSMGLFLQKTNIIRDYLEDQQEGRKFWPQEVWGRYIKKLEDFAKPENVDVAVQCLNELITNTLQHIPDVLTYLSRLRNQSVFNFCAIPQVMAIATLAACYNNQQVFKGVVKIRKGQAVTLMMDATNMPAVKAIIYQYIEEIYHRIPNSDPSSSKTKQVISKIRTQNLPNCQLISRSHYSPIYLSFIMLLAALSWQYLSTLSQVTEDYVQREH

Squalene synthase [16] = target: T1, Squalene synthase; test: Concentration required for inhibition of rat liver squalene synthase enzyme at 161 nM; Not active

Compound: C=C(CCC12OC(C(=O)O)C(OCCCCCCCCCCCOc3ccccc3)(C(=O)O)C(C(=O)O)(O1)[C@H](OCCCCCCCCCCCOc1ccccc1)[C@H]2O)[C@@H](OC(C)=O)[C@H](C)Cc1ccccc1 (stereo partly drawn)
IC50 (Squalene synthase [1]): Not Active

Compound: CC(=O)OC(CCCC12OC(C(=O)O)C(O)(C(=O)O)C(C(=O)O)(O1)[C@H](OC(=O)CC/C=C/C(C)CCCc1ccccc1)[C@H]2O)C(C)Cc1ccccc1 (stereo partly drawn)
inhibition in vivo at 40 mg/kg (Mus musculus [9]): 20%
IC50 (Squalene synthase [10]): 0.37 nM
Relative activity [13]: 1.38

Compound: C=C(CCC12OC(C(=O)O)C(O)(C(=O)O)C(C(=O)O)(O1)[C@H](OC(=O)C(C)(C)C)[C@H]2O)[C@@H](OC(C)=O)[C@H](C)Cc1ccccc1 (stereo partly drawn)
inhibition in vivo at 12 mg/kg (Mus musculus [14]): -2%
ED50 [15]: > 12 mg/kg
IC50 (Squalene synthase [16]): Not Active

Compound: C=C(CCC12OC(C(=O)O)C(O)(C(=O)O)C(C(=O)O)(O1)[C@H](OC)[C@H]2O)[C@@H](OC(C)=O)[C@H](C)Cc1ccccc1 (stereo partly drawn)
inhibition in vivo at 12 mg/kg (Mus musculus [14]): 73%
ED50 [15]: < 12 mg/kg
IC50 (Squalene synthase [10]): 22 nM
Relative activity [13]: 0.004

Compound: C=C(CCC12OC(C(=O)O)C(OCCC)(C(=O)O)C(C(=O)O)(O1)[C@H](OCCC)[C@H]2O)[C@@H](OC(C)=O)[C@H](C)Cc1ccccc1 (stereo partly drawn)
IC50 (Squalene synthase [16]): Not Active

Compound: C=C(CCC12OC(C(=O)O)C(O)(C(=O)O)C(C(=O)O)(O1)[C@H](OC(=O)CC(C)(C)C)[C@H]2O)[C@@H](OC(C)=O)[C@H](C)Cc1ccccc1 (stereo partly drawn)
inhibition in vivo at 12 mg/kg (Mus musculus [14]): 25%
ED50 [15]: > 12 mg/kg
IC50 (Squalene synthase [10]): 2 nM
Relative activity [11]: 0.15

Compound: C=C(CCC12OC(C(=O)O)C(O)(C(=O)O)C(C(=O)O)(O1)[C@H](OC(=O)OCCCCCCCCCCCOc1ccccc1)[C@H]2O)[C@@H](OC(C)=O)[C@H](C)Cc1ccccc1 (stereo partly drawn)
MFC (Aspergillus fumigatus): 0.15 µg/mL (≈ 0.181 µM)
MFC (Candida parapsilosis): 4 µg/mL (≈ 4.83 µM)
MFC (Candida albicans [2]): > 128 µg/mL
MFC (Candida albicans [3]): 0.5 µg/mL (≈ 0.603 µM)
MFC (Candida tropicalis): 0.5 µg/mL (≈ 0.603 µM)
MFC (Cryptococcus neoformans [4]): 8 µg/mL (≈ 9.65 µM)
MFC (Cryptococcus neoformans [5]): 16 µg/mL (≈ 19.3 µM)
IC50 (HepG2 [6]): 2400 nM
Relative activity (HepG2 [8]): 3.46
inhibition in vivo at 40 mg/kg (Mus musculus [9]): 12%
IC50 (Squalene synthase [10]): 0.04 nM
Relative activity [11]: 3
Relative activity [12]: 6.07

More lines, main results first:

IC50 (HepG2 [6]): 2400 nM
Compound: C=C(CCC12OC(C(=O)O)C(O)(C(=O)O)C(C(=O)O)(O1)[C@H](OC(=O)OCCCCCCCCCC)[C@H]2O)[C@@H](OC(C)=O)[C@H](C)Cc1ccccc1 (stereo partly drawn)
MFC (Aspergillus fumigatus): 2 µg/mL (≈ 2.77 µM)
MFC (Candida parapsilosis): 2 µg/mL (≈ 2.77 µM)
MFC (Candida albicans [2]): 8 µg/mL (≈ 11.1 µM)
MFC (Candida albicans [3]): 16 µg/mL (≈ 22.1 µM)
MFC (Candida tropicalis): 2 µg/mL (≈ 2.77 µM)
MFC (Cryptococcus neoformans [4]): 8 µg/mL (≈ 11.1 µM)
MFC (Cryptococcus neoformans [5]): 0.25 µg/mL (≈ 0.346 µM)
inhibition in vivo at 24 mg/kg (Mus musculus [7]): 28%
MFC (Trichophyton benhamiae): < 0.06 µg/mL

IC50 (HepG2 [6]): 1600 nM
IC50 (Squalene synthase [10]): 0.12 nM
Relative activity [11]: 2.5
Relative activity [12]: 9.26
Compound: C=C(CCC12OC(C(=O)O)C(O)(C(=O)O)C(C(=O)O)(O1)[C@H](OCCCCCCCCCCCC)[C@H]2O)[C@@H](OC(C)=O)[C@H](C)Cc1ccccc1 (stereo partly drawn)
MFC (Aspergillus fumigatus): 0.5 µg/mL (≈ 0.707 µM)
MFC (Candida parapsilosis): 8 µg/mL (≈ 11.3 µM)
MFC (Candida albicans [2]): 4 µg/mL (≈ 5.66 µM)
MFC (Candida albicans [3]): 32 µg/mL (≈ 45.3 µM)
MFC (Candida tropicalis): 64 µg/mL (≈ 90.5 µM)
MFC (Cryptococcus neoformans [4]): 0.5 µg/mL (≈ 0.707 µM)
MFC (Cryptococcus neoformans [5]): 0.12 µg/mL (≈ 0.17 µM)
Relative activity (HepG2 [8]): 5.62
inhibition in vivo at 40 mg/kg (Mus musculus [9]): 26%
MFC (Trichophyton benhamiae): 1 µg/mL (≈ 1.41 µM)

IC50 (HepG2 [6]): 1500 nM
IC50 (Squalene synthase [10]): 0.09 nM
Relative activity [11]: 1.26
Compound: C=C(CCC12OC(C(=O)O)C(O)(C(=O)O)C(C(=O)O)(O1)[C@H](OCCCCCCCCCCCCCC)[C@H]2O)[C@@H](OC(C)=O)[C@H](C)Cc1ccccc1 (stereo partly drawn)
Relative activity (HepG2 [8]): 6
inhibition in vivo at 40 mg/kg (Mus musculus [9]): 0%

IC50 (HepG2 [6]): 2200 nM
IC50 (Squalene synthase [10]): 0.21 nM
Relative activity [11]: 1.43
Compound: C=C(CCC12OC(C(=O)O)C(O)(C(=O)O)C(C(=O)O)(O1)[C@H](OCCCCCCCCCC)[C@H]2O)[C@@H](OC(C)=O)[C@H](C)Cc1ccccc1 (stereo partly drawn)
Relative activity (HepG2 [8]): 4.09
inhibition in vivo at 40 mg/kg (Mus musculus [9]): 28%
